# Experimental data taken from ChEMBL document CHEMBL1122671, “Anticonvulsant activity of some 4-aminobenzamides” (J Med Chem, 1984).
# Calls of active or inactive are those of the source.
# How the values were obtained:
# Mus musculus [1] = test: Evaluation of neurologic deficit by rotarod procedure in mice*-No activity at 300 mg/kg; assay type: functional
# Outline: (§1)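 Male Carworth Farms number-one mice were dosed ip (30% PEG 400 vehicle) and placed on a 1-in. knurled plastic rod rotating at 6 rpm. Neurotoxicity meant failure to stay on the rod for 1 min. TD50 was determined graphically.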
# [2] = Protective index (PI) which is defined as the ratio of TD50 to the ED50 (MES).; assay type: functional
# Outline: (§2)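 Both values come from ip dosing in 30% PEG 400 to male Carworth Farms number-one mice and were derived by the graphical method.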
# [3] = Protective index (PI) which is defined as the ratio of TD50 to the ED50 (ScMet).; assay type: functional; outline: as §2
# Mus musculus [4] = test: Anticonvulsant activity against MES (maximal electroshock) induced seizure in mice at 4 hr; d = No Activity at 300 mg/kg.; assay type: functional, organism-based; set-up: dose 300 mg/kg
# Outline: (§3)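 Male Carworth Farms number-one mice received the compound ip in 30% polyethylene glycol 400. Doses were 30, 100 and 300 mg/kg, with 600 mg/kg in some cases. Maximal electroshock seizure protection was scored at 30 min and 4 h after dosing. Activity is coded by the lowest effective dose.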
# Mus musculus [5] = test: Anticonvulsant activity against scMet (subcutaneous metrazole) induced seizure in mice at 4 hr; d = No activity at 300 mg/kg.; assay type: functional, organism-based; set-up: dose 300 mg/kg
# Mus musculus [6] = test: Evaluated for toxicity by using rotarod test in mice at 4 hr; ++ = Activity at 300 mg/kg.; assay type: organism-based; set-up: dose 300 mg/kg; details: in vivo
# Outline: (§4)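 Neurotoxicity in male Carworth Farms number-one mice dosed ip in 30% PEG 400 at 30, 100, 300 and sometimes 600 mg/kg, tested 30 min or 4 h later. Mice placed on a 1-in. knurled rod rotating at 6 rpm; toxicity means failure to stay on the rod for 1 min. Scored by the lowest toxic dose; footnotes record loss of righting reflex or lethality.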
# Mus musculus [7] = species on record: Mus musculus; test: Evaluation of inhibitory activity against scMet induced convulsions in mice; assay type: functional
# Mus musculus [8] = test: Anticonvulsant activity against MES (maximal electroshock) induced seizure in mice at 30 min; +++ = Activity at 100 mg/kg.; assay type: functional, organism-based; set-up: dose 100 mg/kg; outline: as §3
# Mus musculus [9] = test: Evaluated for toxicity by using rotarod test at in mice 30 min; +++ = Activity at 100 mg/kg, *-Loss of righting reflex at less than 300 mg/kg,LD50 less than 600 mg/kg; assay type: organism-based; details: in vivo, 0.5 h; outline: as §4
# Mus musculus [10] = test: Anticonvulsant activity against scMet (subcutaneous metrazole) induced seizure in mice at 30 min; d = No activity at 300 mg/kg.; assay type: functional, organism-based; set-up: dose 300 mg/kg
# Mus musculus [11] = test: Anticonvulsant activity against scMet (subcutaneous metrazole) induced seizure in mice at 4 hr; - = No activity at 600 mg/kg.; assay type: functional, organism-based; set-up: dose 600 mg/kg
# Outline: (§5)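 Male Carworth Farms number-one mice dosed ip (30% PEG 400) at 30, 100, 300 and in some cases 600 mg/kg. Pentylenetetrazole 85 mg/kg given sc as a 0.5% solution in the posterior midline, at 30 min or 4 h. Protection means no clonic spasm of at least 5 s within 30 min. Scored by the lowest protective dose.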
# Mus musculus [12] = test: Evaluated for toxicity by using rotarod test at in mice 30 min; - = No activity at 600 mg/kg.; assay type: organism-based; set-up: dose 600 mg/kg; details: in vivo, 0.5 h; outline: as §4
# Mus musculus [13] = test: Evaluated for toxicity by using rotarod test in mice at 4 hr; - = No activity at 600 mg/kg.; assay type: organism-based; set-up: dose 600 mg/kg; details: in vivo; outline: as §4
# Mus musculus [14] = test: Anticonvulsant activity against scMet (subcutaneous metrazole) induced seizure in mice at 30 min; - = No activity at 600 mg/kg.; assay type: functional, organism-based; set-up: dose 600 mg/kg; outline: as §5
# Mus musculus [15] = test: Anticonvulsant activity against MES (maximal electroshock) induced seizure in mice at 4 hr; - = No activity at 600 mg/kg.; assay type: functional, organism-based; set-up: dose 600 mg/kg
# Outline: (§6)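 Male Carworth Farms number-one mice; compounds in 30% polyethylene glycol 400, given ip at 30, 100 and 300 mg/kg, some also at 600 mg/kg. Maximal electroshock challenge at 30 min or 4 h after dosing. Scored by the lowest dose giving protection (++++ 30, +++ 100, ++ 300, + 600 mg/kg; - none at 600).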
# Mus musculus [16] = test: Anticonvulsant activity against MES (maximal electroshock) induced seizure in mice at 30 min; + = Activity at 600 mg/kg.; assay type: functional, organism-based; set-up: dose 600 mg/kg; outline: as §6
# Mus musculus [17] = species on record: Mus musculus; test: Evaluation of inhibitory activity aagainst MES induced convulsions in mice.; assay type: functional
# Outline: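 Quantitative MES test in male Carworth Farms number-one mice. Compound in 30% polyethylene glycol 400, given ip at graded doses. Median effective dose (ED50) read by the graphical method.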
# Mus musculus [18] = test: Anticonvulsant activity against MES (maximal electroshock) induced seizure in mice at 4 hr; +++ indicates activity at 100 mg/kg.; assay type: functional, organism-based; set-up: dose 100 mg/kg; outline: as §3
# Mus musculus [19] = test: Anticonvulsant activity against scMet (subcutaneous metrazole) induced seizure in mice at 4 hr; ++ indicates activity at 300 mg/kg.; assay type: functional, organism-based; set-up: dose 300 mg/kg
# Mus musculus [20] = test: Evaluated for toxicity by using rotarod test at in mice 30 min; +++ indicates activity at 100 mg/kg *-Loss of righting reflex at less than 600 mg/kg; assay type: organism-based; details: in vivo, 0.5 h; outline: as §4
# Mus musculus [21] = species on record: Mus musculus; test: Evaluation of neurologic deficit by rotarod procedure in mice; assay type: functional; outline: as §1
# Mus musculus [22] = test: Evaluated for toxicity by using rotarod test in mice at 4 hr; ++ indicates activity at 300 mg/kg.; assay type: organism-based; set-up: dose 300 mg/kg; details: in vivo; outline: as §4
# Mus musculus [23] = test: Anticonvulsant activity against scMet (subcutaneous metrazole) induced seizure in mice at 30 min; - = no activity observed at 600 mg/Kg; assay type: functional, organism-based
# Mus musculus [24] = test: Evaluated for toxicity by using rotarod test at in mice 30 min; - = no activity observed at 600 mg/Kg; assay type: organism-based; details: in vivo, 0.5 h; outline: as §4
# Mus musculus [25] = test: Anticonvulsant activity against MES (maximal electroshock) induced seizure in mice at 30 min; - = no activity observed at 600 mg/Kg; assay type: functional, organism-based; outline: as §3
# Mus musculus [26] = test: Anticonvulsant activity against MES (maximal electroshock) induced seizure in mice at 4 hr; - = no activity observed at 600 mg/Kg; assay type: functional, organism-based; outline: as §3
# Mus musculus [27] = test: Evaluated for toxicity by using rotarod test in mice at 4 hr; - = no activity observed at 600 mg/Kg; assay type: organism-based; details: in vivo; outline: as §4
# Mus musculus [28] = test: Anticonvulsant activity against scMet (subcutaneous metrazole) induced seizure in mice at 4 hr; - = no activity observed at 600 mg/Kg; assay type: functional, organism-based
# Mus musculus [29] = test: Anticonvulsant activity against scMet (subcutaneous metrazole) induced seizure in mice at 4 hr; ++ indicates activity at 600 mg/kg.; assay type: functional, organism-based; set-up: dose 600 mg/kg
# Mus musculus [30] = test: Anticonvulsant activity against scMet (subcutaneous metrazole) induced seizure in mice at 30 min; ++ indicates activity at 600 mg/kg.; assay type: functional, organism-based; set-up: dose 600 mg/kg
# Mus musculus [31] = test: Anticonvulsant activity against MES (maximal electroshock) induced seizure in mice at 4 hr; ++ = Activity at 300 mg/kg.; assay type: functional, organism-based; set-up: dose 300 mg/kg; outline: as §3
# Mus musculus [32] = test: Evaluated for toxicity by using rotarod test at in mice 30 min; ++ indicates activity at 300 mg/kg,*-Loss of righting reflex at less than 300 mg/kg; assay type: organism-based; details: in vivo, 0.5 h; outline: as §4
# Mus musculus [33] = test: Evaluated for toxicity by using rotarod test in mice at 4 hr; + indicates activity at 600 mg/kg.; assay type: organism-based; set-up: dose 600 mg/kg; details: in vivo; outline: as §4
# Mus musculus [34] = test: Anticonvulsant activity against scMet (subcutaneous metrazole) induced seizure in mice at 4 hr; ++ = Activity at 300 mg/kg.; assay type: functional, organism-based; set-up: dose 300 mg/kg
# Mus musculus [35] = test: Anticonvulsant activity against scMet (subcutaneous metrazole) induced seizure in mice at 30 min; ++ = Activity at 300 mg/kg.; assay type: functional, organism-based; set-up: dose 300 mg/kg
# Mus musculus [36] = species on record: Mus musculus; test: Evaluation of inhibitory activity against scMet induced convulsions in mice; NA = No activity.; assay type: functional, organism-based
# Mus musculus [37] = test: Evaluated for toxicity by using rotarod test at in mice 30 min; +++ = Activity at 100 mg/kg,*-Loss of righting reflex at less than 300 mg/kg; assay type: organism-based; details: in vivo, 0.5 h; outline: as §4
# Mus musculus [38] = test: Evaluated for toxicity by using rotarod test at in mice 30 min; +++ = Activity at 100 mg/kg, *-Loss of righting reflex at less than 300 mg/kg; assay type: organism-based; details: in vivo, 0.5 h; outline: as §4
# Mus musculus [39] = test: Anticonvulsant activity against MES (maximal electroshock) induced seizure in mice at 4 hr; +++ = Activity at 100 mg/kg.; assay type: functional, organism-based; set-up: dose 100 mg/kg; outline: as §3
compound,measurement,setting,value
CCCCNC(=O)c1ccc(N)cc1,TD50,Mus musculus [1],105 mg/kg
same,PI,[2],2.2
same,PI,[3],1.3
same,Activity,Mus musculus [4],No activity
same,Activity,Mus musculus [5],No activity
same,Toxicity,Mus musculus [6],"Activity at 100 mg/kg, *-Loss of righting reflex at < 300mg/kg,LD50 < 600 mg/kg"
same,ED50,Mus musculus [7],83 mg/kg
same,Activity,Mus musculus [8],Activity at 100 mg/kg
same,Toxicity,Mus musculus [9],"Activity at 100 mg/kg, *-Loss of righting reflex at < 300mg/kg,LD50 < 600 mg/kg"
same,Activity,Mus musculus [10],No activity
CNC(=O)c1ccc(N)cc1,Activity,Mus musculus [11],Not toxic
same,Toxicity,Mus musculus [12],Not toxic
same,Toxicity,Mus musculus [13],Not toxic
same,Activity,Mus musculus [14],Not toxic
same,Activity,Mus musculus [15],Not toxic
same,Activity,Mus musculus [16],Activity at 600 mg/kg
CN(Cc1ccccc1)C(=O)c1ccc(N)cc1,PI,[2],1.9
same,PI,[3],1.2
same,ED50,Mus musculus [17],52.6 mg/kg
same,Activity,Mus musculus [18],Activity at 100 mg/kg
same,ED50,Mus musculus [7],81.7 mg/kg
same,Activity,Mus musculus [8],Activity at 100 mg/kg
same,Activity,Mus musculus [19],Activity at 100 mg/kg
same,Toxicity,Mus musculus [20],activity at 100 mg/kg *-Loss of righting reflex at less than 600 mg/kg
same,TD50,Mus musculus [21],98.1 mg/kg
same,Toxicity,Mus musculus [22],activity at 100 mg/kg *-Loss of righting reflex at less than 600 mg/kg
Nc1ccc(C(=O)NC(c2ccccc2)c2ccccc2)cc1,Activity,Mus musculus [23],Not toxic
same,Toxicity,Mus musculus [24],Not toxic
same,Activity,Mus musculus [25],Not toxic
same,Activity,Mus musculus [26],Not toxic
same,Toxicity,Mus musculus [27],Not toxic
same,Activity,Mus musculus [28],Not toxic
CCCNC(=O)c1ccc(N)cc1,Activity,Mus musculus [8],Activity at 100 mg/kg
same,Activity,Mus musculus [29],Activity at 100 mg/kg
same,Activity,Mus musculus [30],Activity at 100 mg/kg
same,Activity,Mus musculus [31],Activity at 100 mg/kg
same,Toxicity,Mus musculus [32],"activity at 300 mg/kg,*-Loss of righting reflex at less than 300 mg/kg"
same,Toxicity,Mus musculus [33],"activity at 300 mg/kg,*-Loss of righting reflex at less than 300 mg/kg"
CCCN(CCC)C(=O)c1ccc(N)cc1,PI,[2],1.9
same,Toxicity,Mus musculus [6],"Activity at 100 mg/kg,*-Loss of righting reflex at < 300 mg/kg"
same,Activity,Mus musculus [8],Activity at 100 mg/kg
same,Activity,Mus musculus [34],Activity at 100 mg/kg
same,Activity,Mus musculus [35],Activity at 100 mg/kg
same,ED50,Mus musculus [36],inactive
same,TD50,Mus musculus [21],116 mg/kg
same,Activity,Mus musculus [31],Activity at 100 mg/kg
same,Toxicity,Mus musculus [37],"Activity at 100 mg/kg,*-Loss of righting reflex at < 300 mg/kg"
Nc1ccc(C(=O)NCc2ccccc2)cc1,PI,[2],3.6
same,Toxicity,Mus musculus [38],"Activity at 100 mg/kg, *-Loss of righting reflex at < 300 mg/kg"
same,Activity,Mus musculus [39],Activity at 100 mg/kg
same,Toxicity,Mus musculus [6],"Activity at 100 mg/kg, *-Loss of righting reflex at < 300 mg/kg"
same,Activity,Mus musculus [34],Activity at 100 mg/kg
same,Activity,Mus musculus [14],Not toxic
same,ED50,Mus musculus [36],inactive
same,TD50,Mus musculus [21],83.4 mg/kg
